# CTSL1 counter: blocks F. hepatica cathepsin L1 in PFM18AAP counter-screen | recombinant F. hepatica cathepsin L1, Z-Leu-Arg-MCA fluorescence | inhibition, % at 5.96 µM | 0.49% of 300,000 active;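 active = inhibition above the mean of all tested compounds plus 3 SD, set per screening campaign, cut at about 17% in these data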;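 also: 0% = plate median of test compound wells and 100% = 1 µM Z-Phe-Ala-diazomethylketone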
# HDAC3 inhib: inhibitors of human histone deacetylase 3; O15379; inhibition, % at 8.3 µM; AID 2718; 0.15% of 320,000 active; recombinant HDAC3, fluorogenic peptide/trypsin coupled, fluorescence; in the data active = inhibition above about 26%, passing the limit was not always enough
# M18AAP inhibitor: blocks P. falciparum M18 aspartyl aminopeptidase | recombinant PfM18AAP, H-Glu-NHMec fluorogenic cleavage | inhibition, % at 7.35 µM | 1.2% of 290,000 active | AID 1822;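 active = inhibition above the campaign mean inhibition over all tested compounds plus 3 SD, cut at about 28% in these data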;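 also: 0% = plate median of test compound wells and 100% = 2 mM ZnCl2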
# AHR activator: human AHR activation; P35869; AHR-responsive luciferase reporter cells, luminescence; activation, % at 5 µM; 2.5% of 320,000 active; in the data active = activation above about 47%;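 also: 0% = vehicle wells and 100% = reference agonist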
# Target sequence (P35869 whole entry, looked up): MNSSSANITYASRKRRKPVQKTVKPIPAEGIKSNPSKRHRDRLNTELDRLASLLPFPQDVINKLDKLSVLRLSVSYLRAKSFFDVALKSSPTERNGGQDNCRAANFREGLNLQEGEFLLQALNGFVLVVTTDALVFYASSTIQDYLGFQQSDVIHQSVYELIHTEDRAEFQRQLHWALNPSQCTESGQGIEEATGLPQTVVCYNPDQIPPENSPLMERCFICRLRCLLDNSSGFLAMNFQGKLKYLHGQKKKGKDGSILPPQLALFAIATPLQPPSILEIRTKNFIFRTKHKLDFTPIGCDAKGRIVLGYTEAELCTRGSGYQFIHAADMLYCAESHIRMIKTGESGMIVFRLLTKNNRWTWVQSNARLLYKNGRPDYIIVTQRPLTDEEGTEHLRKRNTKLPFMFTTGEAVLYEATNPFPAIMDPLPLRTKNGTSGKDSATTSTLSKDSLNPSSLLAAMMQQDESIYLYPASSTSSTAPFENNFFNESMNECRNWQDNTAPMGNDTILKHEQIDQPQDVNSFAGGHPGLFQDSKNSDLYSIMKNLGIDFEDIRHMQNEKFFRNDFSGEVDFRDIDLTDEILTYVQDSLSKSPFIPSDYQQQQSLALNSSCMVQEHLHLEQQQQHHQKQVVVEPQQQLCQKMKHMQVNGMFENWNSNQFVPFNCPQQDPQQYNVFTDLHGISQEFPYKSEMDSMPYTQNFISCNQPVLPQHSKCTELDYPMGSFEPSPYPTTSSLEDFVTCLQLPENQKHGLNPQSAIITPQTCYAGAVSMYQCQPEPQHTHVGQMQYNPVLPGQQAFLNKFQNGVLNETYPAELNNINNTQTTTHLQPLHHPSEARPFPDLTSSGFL
# SENP1 inh: inhibitors of human SENP1 SUMO protease catalytic domain; Q9P0U3; recombinant SENP1 catalytic domain, CyPet-SUMO1-YPet FRET cleavage; inhibition, % at 10 µM; 0.21% of 360,000 active;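 active = inhibition at least 30% at 10 µM, raw YFP signal under a set limit, fluorescence ratio 0.5 to 1.5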;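 also: 0% = enzyme with DMSO and 100% = no enzyme wells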
#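 System: Recombinant human SENP1 catalytic domain, His6-tagged | Incubation: Enzyme reaction for 50 min at room temperature, dark | Medium: Tris pH 8 with BME, BSA, NP40 and catalase | Also added: 25 nM SUMO1 FRET substrate | Compound: 10 µM single point, 0.5% DMSO | Measured by: FRET fluorescence in CFP and YFP emission channels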
# GAA850 FXN act: increases GAA850 frataxin promoter reporter activity; activation, % at 6 µM; HEK293 lucGAA850 FXN promoter luciferase reporter, 24 h; percent of 10 µM SAHA response; 0.56% of 360,000 active;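 active = activation above the average of all compounds screened plus 3 SD, cutoff fixed separately per campaign, cut at about 7.5% in these data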;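 also: 0% = DMSO wells and 100% = 10 µM SAHA wells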
# AHR act cf: human AHR activation, confirmation; activation, % at 9 µM; human cells, AHR-responsive luciferase reporter, luminescence; 87% of 2,300 active; shares compounds with AHR activator; in the data active = activation above about 49%;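 also: HepG2 hepatoma cells carrying a DRE-driven firefly luciferase reporter; 0% = vehicle wells and 100% = reference agonist wells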
# PXR counter: PXR activation, counter-screen for AHR activators; cell-based PXR reporter, luciferase luminescence; activation, % at 11.6 µM; shares compounds with AHR activator; 88% of 2,300 active; AID 434939; in the data active = activation above about 11%;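 also: human hepatoma DPX-2 cells expressing full-length human PXR; 0% = DMSO and 100% = reference agonist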
# * = called active by the depositor; nt = not tested or not shown. Most compounds without a hit are left out; they make up all but 4.2% or so of the library.
SMILES,CTSL1 counter,HDAC3 inhib,M18AAP inhibitor,AHR activator,SENP1 inh,GAA850 FXN act,AHR act cf,PXR counter
COc1ccc(/C=N/NC(=O)c2cccc(NC(=O)c3ccccc3)c2)c(C(=O)O)c1OC,2,0,5,113*,3,6,95*,13*
CCC1=NN=C(c2ccc(F)cc2)C(c2c[nH]c3ccccc23)N1O (centres undefined),1,8,5,87*,-4,0,78*,20*
Cc1ccc(CNC(=O)Nc2ccc(OC(F)(F)F)cc2)n1C,-4,2,23,8,-20,-1,nt,nt
CC(/C=C/c1cccc([N+](=O)[O-])c1)=N/NC(=O)c1cccnc1,4,4,14,85*,0,5,77*,nt
O=C(NCCCn1ccnc1)c1cc(Cl)cc(Cl)c1,-2,-2,-1,87*,6,2,74*,22*
O=c1[nH]c2ccccc2nc1N1CCOCC1,3,3,2,5,1,-2,nt,nt
O=C(CCN1CCc2ccccc2C1)Nc1ccc2c(c1)OCO2,-2,4,-1,84*,-1,2,26,51*
Cc1c(NS(=O)(=O)c2cc(C(=O)NCc3ccco3)cc(Cl)c2Cl)c(=O)n(-c2ccccc2)n1C,12,0,nt,97*,-2,0,102*,201*
CCn1c(SCC(=O)NCC2CCCO2)nc2c([nH]c3ccccc32)c1=O (centres undefined),-2,1,1,80*,-1,-1,88*,80*
CSc1nc2ccccc2n1Cc1cccc(F)c1,-3,3,-9,0,2,3,nt,nt
Cc1cc(C)cc(C(=O)NCc2ccc3c(c2)OCO3)c1,2,-1,-16,106*,1,0,75*,52*
COC(=O)c1ccccc1S(=O)(=O)N1CCC(C(=O)NCCC2=CCCCC2)CC1,nt,-5,nt,0,2,0,nt,nt
Cc1ccc(C)c(NC(=O)CCC(=O)N/N=C/c2ccc[nH]2)c1,2,3,-3,3,-23,-1,nt,nt
COc1ccc(Nc2nc(-c3ccc4c(c3)NC(=O)CO4)cs2)cc1,2,0,9,41,-10,1,nt,nt
COc1cccc(CNc2ccc(N3CCCCC3)cc2)c1OC,1,12,8,1,7,-2,nt,nt
O=[N+]([O-])c1cccc(C(=Nc2ccccc2Cl)NO)c1,-3,-8,-2,85*,-1,0,73*,50*
Cc1ccc(NC2CCCN(C(=O)CSc3ccccn3)C2)cc1C (centres undefined),nt,1,15,nt,0,1,nt,nt
Cc1ccc(NC(=O)NC2CC(=O)N(c3ccc4c(c3)OCCO4)C2)c(C)c1 (centres undefined),-2,-5,nt,3,2,2,nt,nt
COc1ccc(C(=O)Nc2c(O)ccc3ccccc23)cc1,1,2,nt,79*,-4,1,67*,8
CCC(C)c1ccc(NC(=O)C2=CC=CN3CCS(=O)(=O)N=C23)cc1 (centres undefined),nt,2,nt,7,-1,5,nt,nt
CCn1c(SCC(=O)NCCc2ccccc2)nc2c([nH]c3ccccc32)c1=O,-4,-1,-2,109*,3,7,86*,168*
CCOC(=O)C1CCN(C(=O)Cn2c(=O)c3cccn3c3cccnc32)CC1,2,-3,0,1,-7,1,nt,nt
O=C(Nc1ccc(Cl)cc1F)c1cccc2ccccc12,0,5,0,100*,3,3,119*,12*
COc1cc(NC(=O)CCl)ccc(=O)c1,nt,nt,nt,nt,2,5,nt,nt
O=C(Nc1ccc(Cl)cc1)Nc1nc(-c2ccccc2O)cs1,8,-4,4,-1,-1,-1,nt,nt
SMILES,CTSL1 counter,HDAC3 inhib,M18AAP inhibitor,AHR activator,SENP1 inh,GAA850 FXN act,AHR act cf,PXR counter
COc1cc(-c2csc(NC3CCCCC3)n2)cc(OC)c1OC,-2,6,2,81*,-3,1,50*,37*
N#CCC1c2ccccc2CCN1C(=O)Nc1ccc(C(F)(F)F)cc1 (centres undefined),1,-1,-13,103*,0,1,100*,181*
CSc1ccc(C2NC(=O)c3c(sc4c3CCN(C)C4)N2)cc1 (centres undefined),2,-2,11,22,-30,0,nt,nt
O=c1c(-c2ccccc2)n[nH]c2ccccc12,5,0,13,117*,-2,3,81*,26*
Cc1ccc(-c2nc3ncccc3o2)cc1NC(=O)C(C)(C)C,-10,-2,-8,91*,0,2,91*,32*
Cc1cc(NC(=O)c2nn(C)c(C)c2[N+](=O)[O-])no1,-12,2,5,0,-1,0,nt,nt
CNC(=O)c1[nH]cnc1C(=O)Nc1ccc(Cl)cc1,1,8,-1,121*,0,1,172*,35*
Cc1ccccc1CC(=O)Nc1ccc2c(c1)c(=O)n(C)n2-c1cccs1,nt,nt,nt,nt,1,1,nt,nt
CC1(C(=O)Nc2ccc(Cl)c(Cl)c2)CCN1C(=O)CCC1CCCC1 (centres undefined),nt,nt,nt,nt,1,0,nt,nt
O=C(Cn1c(=O)cnc2ccccc21)NNC(=O)c1ccccc1Cl,nt,2,nt,9,-1,1,nt,nt
O=C(Nc1ccc2c(c1)CCC2)Nc1ccc2c(c1)OCO2,6,4,0,85*,1,2,52*,43*
CCOC(=O)c1c(NC(=O)CSc2ncn[nH]2)sc(C(=O)NC)c1C,1,2,27,10,-4,3,nt,nt
CC1(C)CC2CC(C)(CN2S(=O)(=O)c2ccc(F)cc2F)C1 (centres undefined),nt,12,nt,-1,3,1,nt,nt
O=C(O)C(Cc1ccc(Cl)cc1)Sc1nc2ccccc2[nH]1 (centres undefined),nt,-5,-1,nt,4,3,nt,nt
CC(=O)Nc1sc(-c2ccc(Cl)cc2)nc1-c1ccccc1,3,-4,-4,92*,-2,2,-4,16*
Fc1ccc(/C=N/NC(=S)Nc2cccnc2)cc1,3,1,21,105*,0,-2,53*,19*
CN(C)c1ccc(/C=N/NC(=O)c2ccccc2Cl)cc1,-2,10,4,24,0,-3,nt,nt
Cc1ccnc(Nc2nc(-c3ccc(F)cc3)cs2)c1,2,7,-4,165*,-4,4,132*,15*
COc1ccccc1CNC(=O)CN1C(=O)NC2(CCOc3ccccc32)C1=O (centres undefined),nt,7,nt,1,0,0,nt,nt
COc1ccc(Nc2nc3ccccc3n3cnnc23)cc1Cl,-3,2,5,4,-3,2,nt,nt
O=C(/C=C\c1cccs1)c1c(O)ccc2ccc(=O)oc12,0,4,-2,85*,-18,2,97*,nt
